The values that follow come from ChEMBL document CHEMBL1926676, “Antimalarial β-carboline and indolactam alkaloids from Marinactinospora thermotolerans, a deep sea isolate” (J Nat Prod, 2011).

A value given as a limit tells only on which side of the number the result lay.

In one assay the test system is MDA-MB-231. As to the kind of experiment: Cytotoxicity against human MDA-MB-231 cells after 48 hrs by MTT assay. In kind it is functional, cell-based. To be noted: MDA-MB-231, 48 h. The gist of the method: (§1)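 Cells grown in RPMI-1640 with 10% FBS, 37 °C, 5% CO2. Seeded at 2 × 10^3 cells per well and left 12 h. Compounds added in DMSO at various concentrations for 48 h. MTT (1 mg/mL in PBS) then added for 4 h at 37 °C. Formazan dissolved in DMSO and absorbance read.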
(Tetrazolium assays rely on reduction of a dye to a coloured formazan, in cell work by metabolically active cells.)

A further assay relates to SW1990. In words: Cytotoxicity against human SW1990 cells after 48 hrs by MTT assay. In kind it is functional, cell-based. To be noted: SW1990, 48 h. The gist of the method:
as §1

The subject of the next assay is A549. As to the kind of experiment: Cytotoxicity against human A549 cells after 48 hrs by MTT assay. The format is functional, cell-based. To be noted: A549, 48 h. The gist of the method:
as §1

Another assay deals with MCF7. In words: Cytotoxicity against human MCF7 cells after 48 hrs by MTT assay. In kind it is functional, cell-based. To be noted: MCF7, 48 h. The gist of the method:
as §1

For another assay, the system named is NCI-H460. In words: Cytotoxicity against human NCI-H460 cells after 48 hrs by MTT assay. In kind it is functional, cell-based. To be noted: NCI-H460, 48 h. The gist of the method: as §1
The test system of another assay is DU-145. As to the kind of experiment: Cytotoxicity against human DU145 cells after 48 hrs by MTT assay. To be noted: DU-145, 48 h. In kind it is functional, cell-based. The gist of the method: as §1
Another assay has as its system SMMC-7721. As to the kind of experiment: Cytotoxicity against human SMMC7721 cells after 48 hrs by MTT assay. In kind it is functional, cell-based. To be noted: SMMC-7721, 48 h. The gist of the method:
as §1

The next assay relates to HeLa. As to the kind of experiment: Cytotoxicity against human HeLa cells after 48 hrs by MTT assay. In kind it is functional, cell-based. The gist of the method:
as §1

Assay [1] concerns Plasmodium falciparum. In words: Antiplasmodial activity against drug-sensitive Plasmodium falciparum 3D7 assessed as parasitaemia after 72 hrs using SYBR Green 1 staining by fluorescence method. In kind it is functional, organism-based. To be noted: 3D7, 72 h. The gist of the method: (§2)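 Blood-stage P. falciparum cultures at 0.2% parasitemia, 2% hematocrit, given serially diluted compound in quadruplicate; 72 h at 37 °C. Lysis buffer with SYBR Green I (0.2 μL/mL) added, 1 h in dark, then relative fluorescence read. IC50 by nonlinear regression of logistic dose-response curves.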

Assay [2] deals with Plasmodium falciparum. In words: Antiplasmodial activity against multidrug-resistant Plasmodium falciparum Dd2 assessed as parasitaemia after 72 hrs using SYBR Green 1 staining by fluorescence method. To be noted: Dd2, 72 h. The format is functional, organism-based. The gist of the method:
as §2

What is called IC50 is the concentration needed to halve the response being measured. With `C=CC(C)(C)c1ccc2c3c(c[nH]c13)C[C@@H](CO)NC(=O)[C@H](C(C)C)N2C` [PENDOLMYCIN], the IC50 with MDA-MB-231, in the assay on SW1990, in the assay with A549, in the assay with MCF7, in the assay on NCI-H460 and with DU-145 was more than 50 µM in each case. For the same compound, the half-maximal inhibitory concentration (IC50) in the assay with SMMC-7721 and in the assay on HeLa was more than 50 µM in each case.
Regarding `C=CC(C)(C)c1ccc2c3c(c[nH]c13)C[C@@H](CO[C@@H]1O[C@@H](CO)[C@H](O)[C@@H](O)[C@@H]1O)NC(=O)[C@H]([C@@H](C)CC)N2C`, the IC50 in the assay with MDA-MB-231 was more than 50 µM; in the assay with Plasmodium falciparum [1], 10.4 µM; with SW1990 it was more than 50 µM; in the assay on A549, more than 50 µM; in the assay on MCF7, more than 50 µM; with NCI-H460, more than 50 µM. The IC50 in the assay with Plasmodium falciparum [2] is 5.03 µM; with DU-145, more than 50 µM; in the assay on SMMC-7721, more than 50 µM; in the assay with HeLa, more than 50 µM.
Regarding `C=CC(C)(C)c1ccc2c3c(c[nH]c13)C[C@@H](CO)NC(=O)[C@H]([C@@H](C)CC)N2C` [METHYLPENDOLMYCIN], the IC50 in the assay with MDA-MB-231, in the assay with SW1990, with A549, with MCF7, in the assay on NCI-H460 and in the assay with DU-145 was more than 50 µM each time. Besides, the concentration for half-maximal inhibition (IC50) in the assay with SMMC-7721 and with HeLa was more than 50 µM throughout.
Consider `COc1ccc(CCNC(=O)c2cc3c([nH]c4ccccc43)c(C(C)=O)n2)cc1` [MARINACARBOLINE A], for which the half-inhibitory concentration (IC50) in the assay with MDA-MB-231 was more than 50 µM; with Plasmodium falciparum [1], 36 µM; with SW1990 it was more than 50 µM; in the assay on A549, more than 50 µM; in the assay on MCF7, more than 50 µM; with NCI-H460, more than 50 µM. Also, the IC50 is 1.92 µM with Plasmodium falciparum [2], more than 50 µM in the assay with DU-145, more than 50 µM in the assay with SMMC-7721 and more than 50 µM with HeLa.
For the compound `CC(=O)c1nc(C(=O)NCCc2ccc(O)cc2)cc2c1[nH]c1ccccc12`, the half-inhibitory concentration (IC50) in the assay with MDA-MB-231 is more than 50 µM; in the assay on Plasmodium falciparum [1] it was 16.6 µM; in the assay on SW1990 it was more than 50 µM; in the assay with A549, more than 50 µM; in the assay on MCF7, more than 50 µM; with NCI-H460, more than 50 µM. Also, the half-inhibitory concentration (IC50) in the assay on Plasmodium falciparum [2] is 15.6 µM; with DU-145, more than 50 µM; in the assay with SMMC-7721, more than 50 µM; in the assay on HeLa it was more than 50 µM.
Regarding `CC(=O)c1nc(C(=O)NCCc2c[nH]c3ccccc23)cc2c1[nH]c1ccccc12` [MARINACARBOLINE D], the IC50 is more than 50 µM with MDA-MB-231; 5.39 µM in the assay on Plasmodium falciparum [1]; more than 50 µM in the assay with SW1990; more than 50 µM in the assay on A549; more than 50 µM in the assay with MCF7; more than 50 µM in the assay on NCI-H460. The IC50 is 3.59 µM in the assay on Plasmodium falciparum [2], more than 50 µM in the assay with DU-145, more than 50 µM in the assay on SMMC-7721 and more than 50 µM in the assay with HeLa.
On to `CC(=O)c1nc(C(=O)NCCc2ccccc2)cc2c1[nH]c1ccccc12`, for which the half-maximal inhibitory concentration (IC50) was more than 50 µM in the assay with MDA-MB-231; 3.09 µM in the assay on Plasmodium falciparum [1]; more than 50 µM with SW1990; more than 50 µM in the assay with A549; more than 50 µM with MCF7; more than 50 µM in the assay on NCI-H460. Further, the IC50 is 3.38 µM with Plasmodium falciparum [2], more than 50 µM with DU-145, more than 50 µM with SMMC-7721 and more than 50 µM in the assay on HeLa.
Turning to `C=CC(C)(C)c1ccc2c3c(c[nH]c13)C[C@@H](CO)NC(=O)[C@H]([C@@H](C)CC)N2`, the IC50 in the assay on MDA-MB-231 is more than 50 µM; in the assay with Plasmodium falciparum [1], 20.8 µM; in the assay on SW1990, more than 50 µM; in the assay with A549, more than 50 µM; in the assay with MCF7, more than 50 µM; in the assay on NCI-H460, more than 50 µM. Besides, the IC50 in the assay on Plasmodium falciparum [2] was 18.7 µM; with DU-145, more than 50 µM; in the assay on SMMC-7721, more than 50 µM; with HeLa it was more than 50 µM.
Regarding `CC(=O)c1nccc2c1[nH]c1ccccc12`, the IC50 with MDA-MB-231, in the assay with SW1990, in the assay on A549, with MCF7, in the assay with NCI-H460 and in the assay on DU-145 was more than 50 µM each time. For the same compound, the IC50 in the assay on SMMC-7721 and with HeLa was more than 50 µM in each case.
